Data: PMC8485890 (Hepatology Communications, 2021)

Tests used:
C57BL/6J mice = test: Survival of mice after APAP overdose; format: in vivo, mouse (C57BL/6J); conditions: APAP 600 mg/kg oral gavage, within 24 hours
Outline: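 Fasted C57BL/6J mice were dosed by oral gavage with APAP dissolved in warm saline, at several doses including 600 mg/kg, and survival was tracked (n ≥ 9 per group). In the 24-h treatment arm, peptide was given intravenously at 100 µg/dose, 6, 12 and 18 h after APAP.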

[1] = test system: liver of APAP-treated mice; test: Serum ALT; format: in vivo, mouse; conditions: APAP 600 mg/kg oral gavage; 6 to 36 hours after overdose
Outline: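 Fasted mice received APAP 600 mg/kg, dissolved in warm saline, by oral gavage. Hepatocyte necrosis was followed over time by serum ALT, and liver sections were examined by H&E histopathology. Groups had at least five mice, and each experiment was done at least twice. Data are mean ± SEM, analysed by t test or one-way ANOVA.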

liver = test: Histopathology of liver sections; format: in vivo, mouse; conditions: APAP 600 mg/kg, H&E-stained liver sections, up to 24 hours
Outline: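 APAP (600 mg/kg) was given in warm saline by oral gavage to fasted mice. Livers were taken at times up to 24 h. Necrotic areas were scored on sections stained with hematoxylin and eosin. Groups had at least five mice, and experiments were repeated at least twice. Data are mean ± SEM.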

[2] = test system: pro-inflammatory mediators in liver and serum; test: Cytokine/chemokine ELISA in liver lysates and serum of APAP-treated mice; format: in vivo, mouse; conditions: APAP 600 mg/kg, as early as 6 hours
Outline: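 Fasted mice received APAP (600 mg/kg) dissolved in warm saline by oral gavage; controls received vehicle. TNF-α, CXCL1, CXCL2 and CXCL6 were measured by ELISA in liver lysates and serum over a time course after overdose. Groups had at least five mice, and experiments were run at least twice. Data are mean ± SEM, compared by one-way ANOVA.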

neutrophils in the liver = test: Neutrophil recruitment to the liver; format: in vivo, mouse (LysM-eGFP); conditions: APAP-treated LysM-eGFP mice, time course
Outline: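 LysM-eGFP mice were fasted and given oral APAP in warm saline. Neutrophils were counted in the liver by their GFP signal using confocal intravital microscopy over the injury time course. Extracellular DNA was visualised with i.v. Sytox green (2 µL of 5 mM). Groups had at least five mice, with experiments repeated at least twice. Data are mean ± SEM.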

[3] = test system: myeloperoxidase (MPO) activity in liver; test: MPO activity in liver lysates; format: in vivo, mouse; conditions: APAP-treated C57BL/6J mice
Outline: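 MPO activity was measured in liver lysates as an estimate of neutrophil infiltration. C57BL/6J mice were fasted, then dosed with APAP in warm saline by oral gavage. Treatment arms received 100 µg peptide i.v. at 6, 12 and 18 h after overdose. Groups had at least five mice, and each experiment was run at least twice. Data are mean ± SEM, compared by t test or one-way ANOVA.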

bacterial DNA = bacterial DNA present in skin injury; cited from earlier work
[4] = test system: APAP-induced liver injury; conditions: reducing agent; cited from earlier work
[5] = test system: extracellular DNA and MIG30 staining in the liver; test: Enzymatic removal of DNA and MIG30 staining from the injured liver; format: in vivo, mouse; conditions: APAP-treated mice, MIG30-TAMRA 20 µg; hyaluronidase 1,000 U or heparinase III 100 µg i.v.; up to 10 minutes
Outline: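 Fasted mice received APAP (dissolved in warm saline) by oral gavage. They then received i.v. Sytox green and 20 µg TAMRA-labelled peptide. Next they were given i.v. hyaluronidase (1,000 U) or heparinase III (100 µg); DNase 1 (1,000 U) was given similarly. Mean fluorescence intensity of DNA and peptide in liver was followed by confocal intravital microscopy for up to 10 minutes.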

[6] = cited from earlier work

CC(=O)Nc1ccc(O)cc1 [APAP, Acetaminophen]
mortality (C57BL/6J mice): 40% | liver damage (serum ALT levels) [1]: significant liver damage as early as 6 hours after APAP intoxication and up to 36 hours after the overdose | hepatic necrosis (histopathology) (liver): extensive hepatic necrosis | CXCL1 produced in the liver [2]: significant amounts | CXCL2 produced in the liver [2]: significant amounts | CXCL6 produced in the liver [2]: significant amounts | TNF-α produced in the liver [2]: significant amounts | neutrophil infiltration in the liver (neutrophils in the liver): profound neutrophil infiltration was observed between 12 and 36 hours after injury, which was maximal at the 24‐hour timepoint | neutrophils in liver by MPO assay [3]: presence of neutrophils predominantly 24 hours after APAP treatment

CXCL11: chemokine CXCL11
binding to bacterial DNA (bacterial DNA): bind to bacterial DNA

CC(=O)N[C@@H](CS)C(=O)O [N‐acetylcysteine]
effect on APAP-induced liver injury and inflammation [4]: effective only if given soon after the APAP challenge or as a pretreatment

hyaluronidase
removal of MIG30 staining from liver by glycosidase [5]: Neither the DNA nor the MIG30 staining were significantly removed

KKVLKVRKAQRSRQKKTT [control peptide]
GAG binding [6]: poor GAG affinity

CXCL10: chemokine CXCL10
binding to bacterial DNA (bacterial DNA): bind to bacterial DNA

B1: heparinase: Heparinase III produced and provided by A. Kungl (protein, UniProt Q59289 25-659, looked up)
Heparin-sulfate lyase: QSSSITRKDFDHINLEYSGLEKVNKAVAAGNYDDAAKALLAYYREKSKAREPDFSNAEKPADIRQPIDKVTREMADKALVHQFQPHKGYGYFDYGKDINWQMWPVKDNEVRWQLHRVKWWQAMALVYHATGDEKYAREWVYQYSDWARKNPLGLSQDNDKFVWRPLEVSDRVQSLPPTFSLFVNSPAFTPAFLMEFLNSYHQQADYLSTHYAEQGNHRLFEAQRNLFAGVSFPEFKDSPRWRQTGISVLNTEIKKQVYADGMQFELSPIYHVAAIDIFLKAYGSAKRVNLEKEFPQSYVQTVENMIMALISISLPDYNTPMFGDSWITDKNFRMAQFASWARVFPANQAIKYFATDGKQGKAPNFLSKALSNAGFYTFRSGWDKNATVMVLKASPPGEFHAQPDNGTFELFIKGRNFTPDAGVFVYSGDEAIMKLRNWYRQTRIHSTLTLDNQNMVITKARQNKWETGNNLDVLTYTNPSYPNLDHQRSVLFINKKYFLVIDRAIGEATGNLGVHWQLKEDSNPVFDKTKNRVYTTYRDGNNLMIQSLNADRTSLNEEEGKVSYVYNKELKRPAFVFEKPKKNAGTQNFVSIVYPYDGQKAPEISIRENKGNDFEKGKLNLTLTINGKQQLVLVP
removal of MIG30 staining from liver by glycosidase [5]: Neither the DNA nor the MIG30 staining were significantly removed

B2: CXCL9: full-length chemokine CXCL9 (protein, UniProt Q07325 1-125, looked up)
chain: MKKSGVLFLLGIILLVLIGVQGTPVVRKGRCSCISTNQGTIHLQSLKDLKQFAPSPSCEKIEIIATLKNGVQTCLNPDSADVKELIKKWEKQVSQKKKQKNGKKHQKKKVLKVRKSQRSRQKKTT
modifications: full-length
binding to bacterial DNA (bacterial DNA): bind to bacterial DNA
